Measurements published in ChEMBL document CHEMBL3351994, “Synthesis and biological evaluation of novel millepachine derivatives as a new class of tubulin polymerization inhibitors” (J Med Chem, 2014).
Values after ≈ are worked out from the molar mass of the structure shown.

Assays:
HepG2 [1] = experiment: Induction of apoptosis in human HepG2 cells assessed as necrotic cells at 50 nM after 24 hrs by annexin-V-FITC and propidium iodide staining based flow cytometry (reference value: 2.16%); type: functional
HepG2 [2] = experiment: Induction of apoptosis in human HepG2 cells assessed as viable cells at 200 nM after 48 hrs by annexin-V-FITC and propidium iodide staining based flow cytometry (reference value: 93.2%); type: functional; conditions: HepG2, 48 h, read-out: Activity
Rattus norvegicus = experiment: AUC in rat at 2.25 mg/kg, iv; type: ADME, organism-based, Plasma; set-up: dose 2.25 mg/kg, route intravenous; conditions: in vivo
Procedure, shortened: (§1)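 Rat pharmacokinetics; oral and intravenous dosing, with group sizes of 5, 5 and 4 rats. Parameters derived: systemic clearance, volume of distribution, area under the plasma concentration–time curve, maximum plasma concentration and percent oral bioavailability.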

[3] = Antiproliferative activity against human HCT8 cells assessed as inhibition of cell proliferation after 48 hrs by MTT assay; type: functional, cell-based; conditions: HCT-8, 48 h
Procedure, shortened: (§2)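 Cells grown at 37 °C in humidified 5% CO2. K562, C26 and HCT lines in RPMI-1640; other lines in DMEM; both media with 10% FBS, penicillin and streptomycin. 1000 cells/well seeded, incubated overnight, then compound at various doses for 48 h. MTT added for 4 h, formazan dissolved in DMSO, absorbance read at 590 nm. IC50 from dose–response curves, mean ± SEM of at least three independent experiments.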

HepG2 [4] = experiment: Induction of apoptosis in human HepG2 cells assessed as early apoptotic cells at 100 nM after 24 hrs by annexin-V-FITC and propidium iodide staining based flow cytometry (reference value: 3.63%); type: functional
Procedure, shortened: (§3)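 HepG2 cells treated with 50, 100 or 200 nM compound or DMSO vehicle for 24 or 48 h at 37 °C. Labeled with annexin-V-FITC and PI and analyzed by flow cytometry. Cells classified as early apoptotic (annexin-V+/PI−), late apoptotic (annexin-V+/PI+) or necrotic (annexin-V−/PI+).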

HUVEC = experiment: Cytotoxicity in HUVECs after 48 hrs by MTT assay; type: cell-based; conditions: Homo sapiens
Procedure, shortened: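 HUVEC proliferation measured by MTT after 48 h exposure. IC50 derived from the dose–response.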

HepG2 [5] = experiment: Induction of apoptosis in human HepG2 cells assessed as early apoptotic cells at 200 nM after 24 hrs by annexin-V-FITC and propidium iodide staining based flow cytometry (reference value: 3.63%); type: functional; procedure, shortened: as §3
[6] = Volume of distribution at steady state in rat at 2.25 mg/kg, iv; type: ADME, organism-based; set-up: dose 2.25 mg/kg, route intravenous; conditions: in vivo, read-out: Vdss
K562 = experiment: Antiproliferative activity against human K562 cells assessed as inhibition of cell proliferation after 48 hrs by MTT assay; type: functional, cell-based; conditions: K562, 48 h; procedure, shortened: as §2
HepG2 [7] = experiment: Induction of apoptosis in human HepG2 cells assessed as necrotic cells at 100 nM after 48 hrs by annexin-V-FITC and propidium iodide staining based flow cytometry (reference value: 2.16%); type: functional; procedure, shortened: as §3
[8] = Solubility in PBS solution by nephelometry; type: physicochemical
Procedure, shortened: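 Maximum soluble concentration in PBS, determined by nephelometry.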

[9] = Antiproliferative activity against human HCT15 cells assessed as inhibition of cell proliferation after 48 hrs by MTT assay; type: functional, cell-based; conditions: HCT-15, 48 h; procedure, shortened: as §2
MCF7 = experiment: Resistance index, ratio of IC50 for adriamycin resistant human MCF7 cells to IC50 for parental human MCF7 cells; type: functional
A2780cisR = experiment: Resistance index, ratio of IC50 for cisplatin resistant human […] cells to IC50 for parental human […] cells; type: functional
HepG2 [10] = experiment: Induction of apoptosis in human HepG2 cells assessed as early apoptotic cells at 50 nM after 48 hrs by annexin-V-FITC and propidium iodide staining based flow cytometry (reference value: 3.63%); type: functional; procedure, shortened: as §3
HepG2 [11] = experiment: Induction of apoptosis in human HepG2 cells assessed as necrotic cells at 100 nM after 24 hrs by annexin-V-FITC and propidium iodide staining based flow cytometry (reference value: 2.16%); type: functional; procedure, shortened: as §3
HepG2 [12] = experiment: Induction of cell cycle arrest in human HepG2 cells assessed as accumulation at G2/M phase phase at 200 nM after 24 hrs by propidium iodide staining based flow cytometry (reference value: 11.2%); type: functional
HepG2 [13] = experiment: Induction of apoptosis in human HepG2 cells assessed as necrotic cells at 200 nM after 48 hrs by annexin-V-FITC and propidium iodide staining based flow cytometry (reference value: 2.16%); type: functional
[14] = Cmax in rat at 2.25 mg/kg, iv; type: ADME, organism-based; set-up: dose 2.25 mg/kg, route intravenous; conditions: in vivo; procedure, shortened: as §1
HepG2 [15] = experiment: Induction of apoptosis in human HepG2 cells assessed as viable cells at 50 nM after 48 hrs by annexin-V-FITC and propidium iodide staining based flow cytometry (reference value: 93.2%); type: functional; conditions: HepG2, 48 h, read-out: Activity
HepG2 [16] = experiment: Induction of apoptosis in human HepG2 cells assessed as early apoptotic cells at 100 nM after 48 hrs by annexin-V-FITC and propidium iodide staining based flow cytometry (reference value: 3.63%); type: functional; procedure, shortened: as §3
[17] = Antiproliferative activity against taxol resistant human […] cells assessed as inhibition of cell proliferation after 48 hrs by MTT assay; type: functional, cell-based; conditions: A2780, 48 h; procedure, shortened: as §2
[18] = Antiproliferative activity against human A2780S cells assessed as inhibition of cell proliferation after 48 hrs by MTT assay; type: functional, cell-based; conditions: A2780, 48 h
Procedure, shortened: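 Cells grown in DMEM with 10% FBS, penicillin/streptomycin at 37 °C, 5% CO2. 1000 cells/well seeded, incubated overnight, then exposed to various doses for 48 h. MTT added for 4 h, formazan dissolved in DMSO, absorbance read at 590 nm. IC50 = concentration inhibiting proliferation by 50%, mean ± SEM of dose–response curves from at least three independent experiments.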

[19] = Antiproliferative activity against taxol resistant human HCT8 cells assessed as inhibition of cell proliferation after 48 hrs by MTT assay; type: functional, cell-based; conditions: HCT-8, 48 h; procedure, shortened: as §2
HepG2 [20] = experiment: Induction of cell cycle arrest in human HepG2 cells assessed as accumulation at G0/G1 phase at 100 nM after 24 hrs by propidium iodide staining based flow cytometry (reference value: 58.2%); type: functional
HepG2 [21] = experiment: Induction of apoptosis in human HepG2 cells assessed as late apoptotic cells at 50 nM after 24 hrs by annexin-V-FITC and propidium iodide staining based flow cytometry (reference value: 1.03%); type: functional; procedure, shortened: as §3
[22] = Antiproliferative activity against human DLD1 cells assessed as inhibition of cell proliferation after 48 hrs by MTT assay; type: functional, cell-based; conditions: DLD-1, 48 h; procedure, shortened: as §2
HepG2 [23] = experiment: Induction of cell cycle arrest in human HepG2 cells assessed as accumulation at G2/M phase phase at 100 nM after 24 hrs by propidium iodide staining based flow cytometry (reference value: 11.2%); type: functional
HepG2 [24] = experiment: Induction of cell cycle arrest in human HepG2 cells assessed as accumulation at S phase phase at 50 nM after 24 hrs by propidium iodide staining based flow cytometry (reference value: 30.6%); type: functional
HCT-8 = experiment: Resistance index, ratio of IC50 for taxol resistant human HCT8 cells to IC50 for parental human HCT8 cells; type: functional
HepG2 [25] = experiment: Induction of apoptosis in human HepG2 cells assessed as late apoptotic cells at 100 nM after 24 hrs by annexin-V-FITC and propidium iodide staining based flow cytometry (reference value: 1.03%); type: functional; procedure, shortened: as §3

COc1ccc(/C=C/C(=O)c2ccc(OC)c3c2OC(C)(C)C=C3)cc1N
Activity (HepG2 [1]): 4.71% | viability at 0.2 µM (HepG2 [2]): 41.7% | AUC (Rattus norvegicus): 1810 ng·h/mL | IC50 [3]: 0.016 µM | Activity (HepG2 [4]): 9.65% | IC50 (HUVEC): 0.45 µM | Activity (HepG2 [5]): 11.45% | Vd [6]: 21 L/kg | IC50 (K562): 0.018 µM | Activity (HepG2 [7]): 5.45% | solubility kinetic [8]: 8 µg/mL (≈ 21.9 µM) | IC50 [9]: 0.019 µM | Ratio IC50 (MCF7): 1.6 | Ratio IC50 (A2780cisR): 0.7 | Activity (HepG2 [10]): 13.45% | Activity (HepG2 [11]): 3.83% | Activity (HepG2 [12]): 43.3% | Activity (HepG2 [13]): 3.54% | Cmax [14]: 2940 ng/mL | viability at 0.05 µM (HepG2 [15]): 66.1% | Activity (HepG2 [16]): 16.34% | IC50 [17]: 0.084 µM | IC50 [18]: 0.02 µM | IC50 [19]: 0.152 µM | Activity (HepG2 [20]): 34.8% | Activity (HepG2 [21]): 4.28% | IC50 [22]: 0.018 µM | Activity (HepG2 [23]): 37.4% | Activity (HepG2 [24]): 23.9% | Ratio IC50 (HCT-8): 9.5 | Activity (HepG2 [25]): 12.43%
